Measurements taken from ChEMBL document CHEMBL3616436, “Synthesis, cytotoxicity and antimicrobial activity of thiourea derivatives incorporating 3-(trifluoromethyl)phenyl moiety” (Eur J Med Chem, 2015).
Activity calls are given as the source filed them. No cut-off for these calls is given here.

How the values were obtained:
Vaccinia virus = experiment: Antiviral activity against Human Vaccinia virus ATCC VR-1549 infected in African green monkey Vero 76 cells assessed as reduction of virus-plaque formation after 3 days by crystal violet staining; format: functional, organism-based; settings: Orthopoxvirus vaccinia, ATCC VR-1549, Vero, 72 h
[1] = test system: Mammalian orthoreovirus 1; experiment: Antiviral activity against Reovirus type-1 ATCC VR-214 infected in BHK cells assessed as protection against virus-induced cytopathogenicity after 3 to 4 days by MTT assay; format: functional, cell-based; settings: Mammalian orthoreovirus 1, ATCC VR-214, BHK
Procedure, shortened: (§1)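 Cells seeded in 96-well plates (BHK 5x10^4, MDBK 3x10^4 cells/well), grown overnight to confluence, infected at m.o.i. 0.01 (BHK for Reo-1, MDBK for BVDV); serial compound dilutions in maintenance medium with 0.5% inactivated FBS added after 1 h; viability by MTT after 3–4 days at 37°C; EC50 for 50% protection by linear regression.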

[2] = Antiviral activity against Bovine viral diarrhea virus 1-NADL ATCC VR-534 infected in MDBK cells assessed as protection against virus-induced cytopathogenicity after 3 to 4 days by MTT assay; format: functional, cell-based; settings: Bovine viral diarrhea virus isolates and strains, ATCC VR-534, MDBK; procedure, shortened: as §1
Human alphaherpesvirus 1 = experiment: Antiviral activity against Human herpesvirus 1 KOS ATCC VR-1493 infected in African green monkey Vero 76 cells assessed as reduction of virus-plaque formation after 3 days by crystal violet staining; format: functional, organism-based; settings: Human alphaherpesvirus 1, KOS ATCC VR1493, Vero, 72 h
Procedure, shortened: (§2)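 Plaque reduction: Vero-76 at 2x10^5 cells/well grown to confluent monolayers, infected 2 h at 50–100 PFU/well; after removing unadsorbed virus, overlay of D-MEM, 1% inactivated FBS, 0.75% methylcellulose with or without serial compound dilutions; 3 days at 37°C, fixed and stained with crystal violet in 50% ethanol, plaques counted; EC50 by linear regression.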

Escherichia coli [3] = experiment: Antimicrobial activity against Escherichia coli ATCC 25922 after 18 hrs by twofold serial microdilution method; format: functional, organism-based
Coxsackievirus B5 = experiment: Antiviral activity against Human coxsackievirus B5 ATCC VR-29 infected in African green monkey Vero 76 cells assessed as reduction of virus-plaque formation after 3 days by crystal violet staining; format: functional, organism-based; settings: Enterovirus B, ATCC VR-29, Vero, 72 h; procedure, shortened: as §2
[4] = Cytotoxicity against bovine MDBK cells assessed as cell viability after 48 to 96 hrs by MTT assay; format: cell-based, Bos taurus; settings: cattle
Candida albicans [5] = experiment: Antimicrobial activity against Candida albicans ATCC 90028 after 24 hrs by twofold serial microdilution method; format: functional, organism-based
Pseudomonas aeruginosa [6] = experiment: Antimicrobial activity against Pseudomonas aeruginosa ATCC 15442 after 18 hrs by twofold serial microdilution method; format: functional, organism-based
Poliovirus 1 = experiment: Antiviral activity against Poliovirus type 1 ATCC VR-1562 infected in African green monkey Vero 76 cells assessed as reduction of virus-plaque formation after 2 days by crystal violet staining; format: functional, organism-based; settings: Enterovirus C, ATCC VR-1562, Vero, 48 h
Escherichia coli [7] = experiment: Antimicrobial activity against Escherichia coli NCTC 8196 after 18 hrs by twofold serial microdilution method; format: functional, organism-based
[8] = Cytotoxicity against human MT4 cells; format: cell-based
[9] = test system: Human immunodeficiency virus 1; experiment: Antiviral activity against HIV1 3B infected in human MT4 cells assessed as protection against virus-induced cytopathogenicity by MTT assay; format: functional, organism-based; settings: Human immunodeficiency virus 1, 3B
[10] = test system: Bordetella bronchiseptica; experiment: Antimicrobial activity against Bordetella bronchiseptica ATCC 4617 after 18 hrs by twofold serial microdilution method; format: functional, organism-based
Escherichia coli [11] = experiment: Antimicrobial activity against Escherichia coli ATCC 10538 after 18 hrs by twofold serial microdilution method; format: functional, organism-based
Candida parapsilosis = experiment: Antimicrobial activity against Candida parapsilosis ATCC 22019 after 24 hrs by twofold serial microdilution method; format: functional, organism-based
[12] = test system: Vesicular stomatitis virus; experiment: Antiviral activity against Vesicular stomatitis virus ATCC VR 1540 infected in African green monkey Vero 76 cells assessed as reduction of virus-plaque formation after 2 days by crystal violet staining; format: functional, organism-based; settings: ATCC VR 1540, Vero, 48 h
Yellow fever virus = experiment: Antiviral activity against Yellow fever virus 17D infected in BHK cells assessed as protection against virus-induced cytopathogenicity after 3 to 4 days by MTT assay; format: functional, cell-based
[13] = Cytotoxicity against African green monkey Vero 76 cells assessed as cell viability after 48 to 96 hrs by crystal violet staining; format: cell-based; settings: chlorocebus sabaeus
Candida albicans [14] = experiment: Antimicrobial activity against Candida albicans ATCC 10231 after 24 hrs by twofold serial microdilution method; format: functional, organism-based
Pseudomonas aeruginosa [15] = experiment: Antimicrobial activity against Pseudomonas aeruginosa NCTC 6749 after 18 hrs by twofold serial microdilution method; format: functional, organism-based
[16] = Cytotoxicity against BHK cells assessed as cell viability after 48 to 96 hrs by MTT assay; format: cell-based, Mesocricetus auratus; settings: hamster
Pseudomonas aeruginosa [17] = experiment: Antimicrobial activity against Pseudomonas aeruginosa ATCC 27863 after 18 hrs by twofold serial microdilution method; format: functional, organism-based

Row | SMILES | EC50 (Vaccinia virus) [µM] | EC50 [1] [µM] | EC50 [2] [µM] | EC50 (Human alphaherpesvirus 1) [µM] | Activity (Escherichia coli [3]) | EC50 (Coxsackievirus B5) [µM] | CC50 [4] [µM] | Activity (Candida albicans [5]) | Activity (Pseudomonas aeruginosa [6]) | EC50 (Poliovirus 1) [µM] | Activity (Escherichia coli [7]) | CC50 [8] [µM] | EC50 [9] [µM] | Activity [10] | Activity (Escherichia coli [11]) | Activity (Candida parapsilosis) | EC50 [12] [µM] | EC50 (Yellow fever virus) [µM] | CC50 [13] [µM] | Activity (Candida albicans [14]) | other results
1 | CC(=O)NC(=S)Nc1cccc(C(F)(F)F)c1 | > 100 | > 100 | > 100 | > 100 | inactive | > 100 | > 100 | inactive | inactive | > 100 | inactive | > 100 | > 100 | inactive | inactive | inactive | > 100 | > 100 | > 100 | inactive | Activity (Pseudomonas aeruginosa [15]): inactive; CC50 [16]: > 100 µM; Activity (Pseudomonas aeruginosa [17]): inactive
2 | CCCC[C@H]1CC[C@H](c2ccc(NC(=S)Nc3cccc(C(F)(F)F)c3)cc2)CC1 | > 17 | > 9.5 | > 10 | > 17 | inactive | > 17 | 10 | inactive | inactive | > 17 | inactive | 22 | > 22 | inactive | inactive | inactive | > 17 | > 9.5 | 17 | inactive | Activity (Pseudomonas aeruginosa [15]): inactive; CC50 [16]: 9.5 µM; Activity (Pseudomonas aeruginosa [17]): inactive
3 | CC[C@H]1CC[C@H](c2ccc(NC(=S)Nc3cccc(C(F)(F)F)c3)cc2)CC1 | > 10 | > 10 | > 9 | > 10 | inactive | > 10 | 9 | inactive | inactive | > 10 | inactive | 39 | > 39 | inactive | inactive | inactive | > 10 | > 10 | 10 | inactive | Activity (Pseudomonas aeruginosa [15]): inactive; CC50 [16]: 10 µM; Activity (Pseudomonas aeruginosa [17]): inactive
